The values that follow come from ChEMBL document CHEMBL1137484, “Design and synthesis of opioidmimetics containing 2',6'-dimethyl-L-tyrosine and a pyrazinone-ring platform” (Bioorg Med Chem Lett, 2007).

By IC50 is commonly meant the concentration that gives 50% inhibition. One may read the Ki as a dissociation constant, usually derived from enzyme kinetics or from competition with a known ligand. The term inhibition denotes the relative decrease from the control value, in per cent.

Assay [1] has as its target T1, Mu-type opioid receptor (Cavia porcellus, UniProt P97266). Put plainly: Agonist activity at mu opioid receptor in guinea pig ileum assessed as inhibition of electrically-stimulated muscle contraction. Format: functional, tissue-based. The procedure, abridged: (§1)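 Reference agonists run alongside: deltorphin II for delta in mouse vas deferens (MVD) and endomorphin 2 for mu in guinea pig ileum (GPI).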

For assay [2], the target named is Delta-type opioid receptor (Homo sapiens, UniProt P41143). Put plainly: Displacement of [3H]deltorphin 2 from delta opioid receptor. Background: Displacement assays read how much labelled ligand stays bound in the presence of the test substance.
Delta-type opioid receptor (Homo sapiens, UniProt P41143), sequence (P41143 whole entry): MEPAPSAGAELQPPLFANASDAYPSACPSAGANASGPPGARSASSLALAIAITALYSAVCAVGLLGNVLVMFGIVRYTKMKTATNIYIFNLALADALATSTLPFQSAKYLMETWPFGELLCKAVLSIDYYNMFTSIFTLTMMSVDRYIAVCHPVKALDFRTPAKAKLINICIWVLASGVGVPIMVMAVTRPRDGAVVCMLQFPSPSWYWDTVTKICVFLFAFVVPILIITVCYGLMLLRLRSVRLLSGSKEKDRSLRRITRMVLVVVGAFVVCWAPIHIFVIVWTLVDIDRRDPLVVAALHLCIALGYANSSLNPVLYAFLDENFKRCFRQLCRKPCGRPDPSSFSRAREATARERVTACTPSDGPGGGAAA
Assay [3] addresses Mu-type opioid receptor (Homo sapiens, UniProt P35372). Put plainly: Displacement of [3H]DAMGO from human mu opioid receptor.
Assay [4] concerns the target Mu-type opioid receptor (Cavia porcellus) (UniProt P97266). Put plainly: Agonist activity at mu opioid receptor in guinea pig ileum assessed as inhibition of electrically-stimulated muscle contraction at 10 uM. Format: functional, tissue-based.
The species entered for the next assay is Homo sapiens. Put plainly: Selectivity for human mu opioid receptor over human delta opioid receptor.
In assay [5] the target is T2, Delta-type opioid receptor (Mus musculus, UniProt P32300). Put plainly: Agonist activity at delta opioid receptor in mouse vas deferens assessed as inhibition of electrically-stimulated muscle contraction. Format: functional, tissue-based. The procedure, abridged:
as §1

Assay [6] deals with Delta-type opioid receptor (Mus musculus) (UniProt P32300). Put plainly: Agonist activity at delta opioid receptor in mouse vas deferens assessed as inhibition of electrically-stimulated muscle contraction at 10 uM. The class given is functional, tissue-based.
Delta-type opioid receptor (Mus musculus), sequence (P32300 whole entry): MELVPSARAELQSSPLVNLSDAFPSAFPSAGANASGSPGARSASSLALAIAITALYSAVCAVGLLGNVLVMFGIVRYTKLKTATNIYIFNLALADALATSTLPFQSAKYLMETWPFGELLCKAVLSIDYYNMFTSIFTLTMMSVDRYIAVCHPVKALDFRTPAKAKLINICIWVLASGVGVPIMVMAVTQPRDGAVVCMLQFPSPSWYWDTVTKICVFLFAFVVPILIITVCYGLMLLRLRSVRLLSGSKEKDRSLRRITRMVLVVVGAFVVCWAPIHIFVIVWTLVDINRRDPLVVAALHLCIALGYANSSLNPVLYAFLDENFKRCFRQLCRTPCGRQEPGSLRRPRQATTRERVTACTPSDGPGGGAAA
Assay [7] concerns the target T2, Delta-type opioid receptor. Put plainly: Antagonist activity at delta opioid receptor in mouse vas deferens. Format: functional, tissue-based. As to conditions: read-out: pA2 (converted). Put shortly:
(§2)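 Antagonism given as pA2: the negative log of the antagonist concentration (M) that doubles the agonist concentration needed to restore the original response. The agonist was deltorphin II in MVD (delta) and endomorphin 2 in GPI (mu).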

For assay [8], the target named is T1, Mu-type opioid receptor. Put plainly: Antagonist activity at mu opioid receptor in guinea pig ileum. The class given is functional, tissue-based. As to conditions: read-out: pA2 (converted). Put shortly: as §2

Each structure is given as a SMILES string. Some results are limits rather than exact numbers.

Mu-type opioid receptor (Cavia porcellus), sequence (P97266 whole entry): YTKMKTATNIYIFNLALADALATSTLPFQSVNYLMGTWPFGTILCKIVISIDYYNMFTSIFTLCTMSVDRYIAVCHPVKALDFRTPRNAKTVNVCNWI
T1 sequence (P97266 whole entry): as above
T2 sequence (P32300 whole entry): as the sequence (P32300 whole entry) above
Mu-type opioid receptor (Homo sapiens, UniProt P35372), sequence (P35372 whole entry): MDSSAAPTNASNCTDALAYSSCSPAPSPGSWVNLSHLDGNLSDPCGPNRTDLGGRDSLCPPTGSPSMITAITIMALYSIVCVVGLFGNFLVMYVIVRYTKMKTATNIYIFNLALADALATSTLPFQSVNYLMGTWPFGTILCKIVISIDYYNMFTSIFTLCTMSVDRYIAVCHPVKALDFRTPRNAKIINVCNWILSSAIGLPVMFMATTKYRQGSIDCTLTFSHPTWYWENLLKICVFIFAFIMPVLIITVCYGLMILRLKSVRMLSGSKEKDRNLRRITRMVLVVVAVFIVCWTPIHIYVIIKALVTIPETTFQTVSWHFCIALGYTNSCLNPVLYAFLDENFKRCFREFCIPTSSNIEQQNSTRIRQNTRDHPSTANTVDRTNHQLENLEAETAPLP

Turning to `Cc1cc(O)cc(C)c1C[C@H](N)C(=O)NCc1nc(C)c(C)[nH]c1=O`, the IC50 (at Mu-type opioid receptor [1]; in [5]) was over 10000 nM throughout. For the same molecule, the results for the Ki (in assay [2]; at Mu-type opioid receptor [3]) were 698 nM and 129 nM, respectively. Further, the figures for the inhibition in [4] and in assay [6] were 20.6% and 28.1%, respectively. Moreover, in the assay filed under Homo sapiens, the Ratio Ki was 5.4. The Kb in assay [7] was 1480 nM.
On to `Cc1cc(O)cc(C)c1C[C@H](N)C(=O)NCCCCc1nc(C)c(CCc2ccccc2)[nH]c1=O`, for which the IC50 was 15.9 nM at Mu-type opioid receptor [1] and over 10000 nM in assay [5]. Further, the Ki in [2] is 55.9 nM; at Mu-type opioid receptor [3] it was 0.125 nM. The Ratio Ki in the assay filed under Homo sapiens worked out at 447. Moreover, the inhibition in [6] turned out to be 12.8%. Further, the Kb in [7] is 447 nM.
In the case of `Cc1cc(O)cc(C)c1C[C@H](N)C(=O)NCCCc1nc(C)c(C)[nH]c1=O`, the IC50 (at Mu-type opioid receptor [1]; in [5]) was over 10000 nM in each case. Also, the Ki in assay [2] worked out at 269 nM; on Mu-type opioid receptor [3], 8.88 nM. Also, the inhibition in [4] is 22.7%; in [6], 31.1%. Further, the Ratio Ki in the assay filed under Homo sapiens was found to be 30. The Kb in assay [7] is over 3160 nM.
For the molecule `Cc1cc(O)cc(C)c1C[C@H](N)C(=O)NCCCc1nc(C)c(CCc2ccccc2)[nH]c1=O`, the results for the 50% inhibitory concentration (IC50) (at Mu-type opioid receptor [1]; in assay [5]) were 5550 nM and over 10000 nM, respectively. The values for the Ki (in [2]; on Mu-type opioid receptor [3]) were 38.2 nM and 0.55 nM, respectively. Besides, the Ratio Ki in the assay listed under Homo sapiens turned out to be 69. In addition, the Kb at Mu-type opioid receptor [8] is over 1000 nM; in assay [7], 1350 nM. Besides, the inhibition in [6] is 4.1%.
Turning to `Cc1cc(O)cc(C)c1C[C@H](N)C(=O)NCCCCc1[nH]c(=O)cnc1C`, the half-inhibitory concentration (IC50) (at Mu-type opioid receptor [1]; in assay [5]) was over 10000 nM each time. Also, the Ki was found to be 344 nM in assay [2] and 56.9 nM on Mu-type opioid receptor [3]. Besides, the values for the inhibition in assay [4] and in assay [6] were 37.1% and 28.1%, respectively. Also, the Ratio Ki in the assay filed under Homo sapiens worked out at 6. In addition, the figures for the Kb (on Mu-type opioid receptor [8]; in assay [7]) were over 1000 nM and over 3160 nM, respectively.
For the molecule `Cc1c[nH]c(=O)c(CCCCNC(=O)[C@@H](N)Cc2c(C)cc(O)cc2C)n1`, the IC50 (at Mu-type opioid receptor [1]; in assay [5]) was over 10000 nM in each case. Moreover, the inhibition constant Ki came out at 73.8 nM in assay [2] and 0.62 nM at Mu-type opioid receptor [3]. Besides, the inhibition in assay [4] was found to be 47.6%; in assay [6], 25.7%. Besides, in the assay filed under Homo sapiens, the Ratio Ki is 119. In addition, the Kb in assay [7] was over 3160 nM.
In the case of `Cc1cc(O)cc(C)c1C[C@H](N)C(=O)NCCCCc1nc(C)c(C)[nH]c1=O`, the IC50 (at Mu-type opioid receptor [1]; in assay [5]) was over 10000 nM in each case. The Ki is 77.7 nM in [2] and 4.23 nM on Mu-type opioid receptor [3]. For the same molecule, the inhibition in assay [4] is 35.1%; in assay [6], 26.2%. Further, the Ratio Ki in the assay listed under Homo sapiens was 18. Moreover, the Kb at Mu-type opioid receptor [8] is 200 nM; in assay [7], 2510 nM.
`Cc1cc(O)cc(C)c1C[C@H](N)C(=O)NCCCCc1[nH]c(=O)c(C)nc1C`: the IC50 (at Mu-type opioid receptor [1]; in assay [5]) was over 10000 nM in each case. The figures for the Ki (in [2]; at Mu-type opioid receptor [3]) were 208 nM and 15.4 nM, respectively. Besides, the inhibition in assay [4] was found to be 30.1%; in assay [6], 0%. In the assay filed under Homo sapiens, the Ratio Ki is 14. In addition, the figures for the Kb (on Mu-type opioid receptor [8]; in assay [7]) were over 1000 nM and 2340 nM, respectively.
`Cc1cccc(C)c1Cc1[nH]c(=O)c(CCCCNC(=O)[C@@H](N)Cc2c(C)cc(O)cc2C)nc1C`: the half-maximal inhibitory concentration (IC50) was 6270 nM on Mu-type opioid receptor [1] and over 10000 nM in assay [5]. Moreover, the Ki in [2] came to 5.3 nM; on Mu-type opioid receptor [3], 0.66 nM. Besides, the Ratio Ki in the assay filed under Homo sapiens came to 8. Further, the Kb was over 1000 nM at Mu-type opioid receptor [8] and 245 nM in assay [7]. For the same molecule, the inhibition in assay [6] was 6.4%.
On to `Cc1cc(O)cc(C)c1C[C@H](N)C(=O)NCCCCc1nc(C)c(Cc2ccccc2)[nH]c1=O`, for which the IC50 (on Mu-type opioid receptor [1]; in [5]) was over 10000 nM each time. Further, the Ki was found to be 8.6 nM in assay [2] and 0.42 nM at Mu-type opioid receptor [3]. Besides, the inhibition in assay [4] came out at 39.5%; in [6], 19.9%. Besides, in the assay listed under Homo sapiens, the Ratio Ki worked out at 20. Also, the Kb in [7] is 589 nM.
Turning to `Cc1cc(O)cc(C)c1C[C@H](N)C(=O)NCCCc1nc(C)c(Cc2ccccc2)[nH]c1=O`, the IC50 (at Mu-type opioid receptor [1]; in assay [5]) was over 10000 nM throughout. Moreover, the values for the Ki (in assay [2]; on Mu-type opioid receptor [3]) were 59.6 nM and 1 nM, respectively. Also, the inhibition amounted to 36.7% in assay [4] and 34.6% in [6]. The Ratio Ki in the assay listed under Homo sapiens was 60. For the same molecule, the Kb in assay [7] was 1230 nM.
Turning to `Cc1cc(O)cc(C)c1C[C@H](N)C(=O)NCCc1nc(C)c(C)[nH]c1=O`, the IC50 (on Mu-type opioid receptor [1]; in assay [5]) was over 10000 nM in each case. The Ki in assay [2] amounted to 93.1 nM; at Mu-type opioid receptor [3], 76.5 nM. Also, the inhibition is 45% in [4] and 25.2% in assay [6]. Further, the Ratio Ki in the assay filed under Homo sapiens was found to be 1.2. The Kb in [7] was 1350 nM.
